Data on ten molecules can be found in ChEMBL document CHEMBL1158534, “Antimicrobial activity of tryptanthrins in Escherichia coli” (J Med Chem, 2010).

The structures appear in SMILES notation. ≈ marks a conversion by molar mass, not a printed value. Calls of active or inactive are those of the source. No cut-off for these calls is given here.

The subject of series [1] is Escherichia coli. The series is described as follows: Antibacterial activity against Escherichia coli AS19 in presence of 360 nm light. The class given is functional, organism-based.
Series [2] deals with Escherichia coli. As to the kind of experiment: Antibacterial activity against Escherichia coli AS19 at 10 ug/ml after 3 days in presence of M9 buffer. The format is functional, organism-based. The method, boiled down:
(§1)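 Overnight LB culture of AS19 (pBRF14C) diluted to 10⁵-10⁶ cells/mL in M9 buffer (NH4Cl, Na2HPO4, KH2PO4); tryptanthrins at final 0.05-10 μg/mL (0.2-40 μM), 37 °C up to 72 h. Samples at ~12 h intervals plated on LB + ampicillin, counted after 24 h; surviving fraction relative to untreated M9 cells; duplicate samples, 4-8 repetitions.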

Series [3] relates to Escherichia coli. As to the kind of experiment: Antibacterial activity against Escherichia coli AS19 assessed as growth inhibition at 10 ug/ml after 4 hrs. The class given is functional, organism-based.
The subject of series [4] is Escherichia coli. As to the kind of experiment: Antibacterial activity against Escherichia coli AS19 after 4 hrs. The format is functional. The note with it: AS19, 4 h.
Series [5] addresses T1, DNA topoisomerase 1 (Homo sapiens) (UniProt P11387).
T1 sequence (whole entry): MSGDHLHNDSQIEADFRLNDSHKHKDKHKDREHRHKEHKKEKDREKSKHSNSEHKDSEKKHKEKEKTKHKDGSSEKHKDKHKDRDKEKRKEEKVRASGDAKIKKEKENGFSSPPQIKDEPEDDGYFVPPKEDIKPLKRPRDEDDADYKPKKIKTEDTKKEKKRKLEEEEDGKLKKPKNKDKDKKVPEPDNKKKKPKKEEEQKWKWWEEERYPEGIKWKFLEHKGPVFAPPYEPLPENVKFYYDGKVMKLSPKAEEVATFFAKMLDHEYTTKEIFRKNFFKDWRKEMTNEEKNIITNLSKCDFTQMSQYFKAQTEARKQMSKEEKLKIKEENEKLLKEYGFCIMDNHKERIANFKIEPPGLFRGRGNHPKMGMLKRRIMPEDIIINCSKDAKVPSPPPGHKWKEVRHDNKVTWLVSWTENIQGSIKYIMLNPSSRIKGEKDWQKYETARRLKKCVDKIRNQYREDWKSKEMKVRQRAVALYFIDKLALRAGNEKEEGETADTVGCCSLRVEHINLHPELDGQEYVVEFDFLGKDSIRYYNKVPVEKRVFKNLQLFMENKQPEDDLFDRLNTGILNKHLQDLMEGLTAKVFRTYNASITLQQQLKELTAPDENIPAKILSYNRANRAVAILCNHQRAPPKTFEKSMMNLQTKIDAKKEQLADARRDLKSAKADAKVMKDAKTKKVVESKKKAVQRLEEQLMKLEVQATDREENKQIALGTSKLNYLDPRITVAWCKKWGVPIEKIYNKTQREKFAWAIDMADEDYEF
As to the kind of experiment: Inhibition of human topoisomerase 1-mediated relaxation of circular DNA at 100 ug/ml. The method, boiled down: (§2)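 Relaxation assay: 0.25 μg pGEM-3Z (2743 bp, CsCl-purified) with 1 U human topoisomerase I in 10 mM Tris pH 7.9, 150 mM NaCl, 0.1 mM spermidine, 5% glycerol, tryptanthrin 10-100 μg/mL, 2 h 37 °C (or pre-relaxed 1 h, then drug 1-2 h). Stopped with sarkosyl; 1.5% agarose ± 2 μg/mL chloroquine, 50 V 3-4 h, ethidium stain; drugs bound = (Ldrug−Lo)×360°/28°.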

Series [6] concerns Escherichia coli. As to the kind of experiment: Antibacterial activity against Escherichia coli AS19 at 0.4 ug/ml after 3 days in presence of M9 buffer. The class given is functional, organism-based. In outline:
as §1

Series [7] has as its system Escherichia coli. As to the kind of experiment: Mutagenic activity in Escherichia coli assessed as induction of frame shift mutation.
Series [8] has as its system Escherichia coli. As to the kind of experiment: Antibacterial activity against Escherichia coli AS19 at 0.5 to 10 ug/ml after 3 days in presence of M9 buffer. The note with it: 0.05 to 10 ug/ml, in the assay text read “0.05 to 10 ug/ml” for “0.5 to 10 ug/ml”. The format is functional, organism-based. In outline:
as §1

For series [9], the target named is T1, DNA topoisomerase 1 (Homo sapiens). The series is described as follows: Inhibition of human topoisomerase 1-mediated relaxation of circular DNA. The method, boiled down: as §2
The test system of series [10] is Escherichia coli. As to the kind of experiment: Antibacterial activity against Escherichia coli AS19 at 0.6 to 2 ug/ml. The class given is functional, organism-based.
The test system of series [11] is Escherichia coli. The series is described as follows: Antibacterial activity against Escherichia coli AS19 assessed as cell viability at 10 ug/ml after 20 to 24 hrs. The class given is functional. The method, boiled down:
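LB growth assay with AS19 (pBRF14C) at 37 °C with shaking; after 20-24 h exposure, dilutions in M9 buffer plated (200-400 cells) on LB + 30 μg/mL ampicillin, colonies counted after 24 h at 37 °C; viability = treated cells/mL divided by untreated cells/mL.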

In series [12] the test system is Escherichia coli. The series is described as follows: Antibacterial activity against Escherichia coli AS19 at 1 ug/ml after 4 hrs. The format is functional, organism-based.
Series [13] has as its system Escherichia coli. As to the kind of experiment: Antibacterial activity against Escherichia coli AS19 at 2.5 to 20 ug/ml after 4 hrs. The format is functional, organism-based.
Series [14] deals with Escherichia coli. The series is described as follows: Antibacterial activity against Escherichia coli AS19 at 0.1 ug/ml. The class given is functional, organism-based.
Series [15] deals with Escherichia coli. As to the kind of experiment: Antibacterial activity against Escherichia coli AS19 at 0.01 ug/ml. The class given is functional, organism-based.

For the molecule `O=c1c2cccnc2nc2n1-c1ccccc1/C2=N\O`, the outcome with Escherichia coli [1] was inactive.
Regarding `O=Nc1c2ccccc2n2c(O)c3ccccc3nc12`, the outcome in the series with Escherichia coli [1] was inactive.
For `O=c1c2ccccc2nc2n1-c1ccc(F)cc1/C2=N\O`, the result in the series on Escherichia coli [1] was inactive. Also, in the series on Escherichia coli [2], the outcome was Active.
A word on the GI50: it is the concentration giving 50% growth inhibition. A higher GI50 goes with less potent growth inhibition. Turning to `O=C1c2ccccc2-n2c1nc1ccccc1c2=O` [TRYPTANTHRIN], in the series on Escherichia coli [3], the “growth inhibition (GI)” value is “Active”. In the series on Escherichia coli [4], this molecule registered a 50% growth inhibitory concentration (GI50) of 2.25 µg/mL (≈ 9.06 µM).
Consider `O=C1c2cc([N+](=O)[O-])ccc2-n2c1nc1ccccc1c2=O`, for which, in the series on Escherichia coli [3], the “growth inhibition (GI)” value was “Active”. Also, the inhibition result in series [5] was “inactive”. In the series on Escherichia coli [4], this molecule displayed a 50% growth inhibitory concentration (GI50) of 0.6 µg/mL (≈ 2.05 µM).
For the molecule `O=C1c2cc(Br)ccc2-n2c1nc1ccccc1c2=O`, the outcome with Escherichia coli [6] was Active.
For the molecule `O=C1c2ccccc2-n2c1nc1ncccc1c2=O`, in the series on Escherichia coli [3], the “growth inhibition (GI)” value is “Active”. Besides, the “fold change (FC)” value in the series with Escherichia coli [7] amounted to 22. Further, the outcome with Escherichia coli [8] and in the series on Escherichia coli [2] was Active. Also, the inhibition result in series [9] was “inactive”. Besides, the 50% growth inhibitory concentration (GI50) in the series on Escherichia coli [4] came out at 1.3 µg/mL (≈ 5.22 µM).
As for `O=C1c2cc(F)ccc2-n2c1nc1ccccc1c2=O`, the result with Escherichia coli [6] was Active.
With `O=C1c2ccccc2-n2c1nc1nccnc1c2=O`, the “growth inhibition (GI)” value with Escherichia coli [3] is “Active”. Moreover, the result in the series with Escherichia coli [10], in the series on Escherichia coli [1] and with Escherichia coli [2] was Active. In addition, the GI50 in the series with Escherichia coli [4] worked out at 1.5 µg/mL (≈ 5.99 µM).
Consider `O=C1c2cc(F)ccc2-n2c1nc1ncccc1c2=O`, for which the “growth inhibition (GI)” value with Escherichia coli [3] was “Active”. Besides, the “fold change (FC)” value in the series with Escherichia coli [7] is recorded as 4. Besides, the Activity in the series with Escherichia coli [11] amounted to 15%. Moreover, the result with Escherichia coli [12], with Escherichia coli [13] and with Escherichia coli [2] was Active. The result with Escherichia coli [14] and in the series on Escherichia coli [15] was inactive. Besides, the concentration for 50% growth inhibition (GI50) in the series on Escherichia coli [4] is 0.6 µg/mL (≈ 2.25 µM).
